Experimental data from different studies.
Lines come from different studies, so protocols differ. Values after ≈ are worked out from the molar mass of the structure shown.

| Structure (SMILES) | organism | assay | system | conditions | endpoint | result |
| --- | --- | --- | --- | --- | --- | --- |
| CC(O)CSc1nnc(Cn2cnc3c2c(=O)n(C)c(=O)n3C)n1-c1ccccc1 (stereo not shown) | Escherichia coli | microbial growth, disc diffusion | – | 25 µg/disc | inhibition zone | 11 mm |
| CO/N=C(\C(=O)N[C@@H]1C(=O)N2C(C(=O)O)=C(COC(C)=O)CS[C@H]12)c1csc(N)n1 | Escherichia coli | microbial growth, broth dilution | – | clinical isolate | MIC90 | 64 µg/mL (≈ 141 µM) |
| CC(C)(O/N=C(\C(=O)N[C@@H]1C(=O)N2C(C(=O)[O-])=C(C[n+]3ccccc3)CS[C@H]12)c1csc(N)n1)C(=O)O | Escherichia coli | microbial growth, disc diffusion | – | 2000 µg/mL, 24 h | inhibition zone | 5 mm |
| C=C/C=C(\C)CC[C@H]1C[C@@H](O)CC(=O)O1 | Staphylococcus aureus | microbial growth, broth dilution | ATCC6538P | – | MIC | 256 µg/mL (≈ 1220 µM) |
| CC(O)CSc1nnc(-c2cc3ccccc3o2)n1-c1ccccc1 (stereo not shown) | Staphylococcus aureus | microbial growth, disc diffusion | – | 25 µg/disc | inhibition zone | 11.3 mm |
| CO/N=C(\C(=O)N[C@@H]1C(=O)N2C(C(=O)O)=C(CSC(=O)c3ccco3)CS[C@H]12)c1csc(N)n1 | Staphylococcus aureus | microbial killing | CVCC546 | 18 h | MBC | 2 µg/mL |
| O=C(O)c1cn(C2CC2)c2cc(N3CCNCC3)c(F)cc2c1=O | Escherichia coli | microbial growth, disc diffusion | – | 100 µg/mL, 24 h | inhibition zone | 25 mm |
| C[C@@H](O)[C@H]1C(=O)N2C(C(=O)O)=C(SCCN=CN)C[C@H]12 | Escherichia coli | microbial growth, disc diffusion | – | 2000 µg/mL, 24 h | inhibition zone | 18.5 mm |
| CC(O)CSc1nnc(-c2cc3c(ccc4ccccc43)o2)n1-c1ccccc1 (stereo not shown) | Escherichia coli | microbial growth, disc diffusion | – | 25 µg/disc | inhibition zone | 15.7 mm |
| CC1(C)S[C@@H]2[C@H](NC(=O)[C@H](N)c3ccc(O)cc3)C(=O)N2[C@H]1C(=O)O | Escherichia coli | microbial growth, disc diffusion | – | 100 µg/mL, 24 h | inhibition zone | 20 mm |
